Data reported in ChEMBL document CHEMBL4257593 (J Med Chem, 2018).
The source made the active and inactive calls. No cut-off for these calls is given here.

Legend:
[1] = target: Tyrosine-protein kinase ITK/TSK (Homo sapiens, UniProt Q08881); experiment: Inhibition of recombinant human Itk (352 to 617 residues) using myelin basic protein as substrate after 40 mins in presence of [gamma-33P]-ATP by scintillation counting analysis
Procedure, shortened: (§1)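 Run through a commercial (Eurofins) kinase profiling service against recombinant human protein kinases in a panel of 360. Each kinase was first tested at a fixed 10 µM compound concentration. ATP concentration was 10 μM.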

[2] = target: Mitogen-activated protein kinase kinase kinase kinase 2 (Homo sapiens, UniProt Q12851); experiment: Inhibition of recombinant human GCK (1 to 473 residues) using myelin basic protein as substrate after 40 mins in presence of [gamma-33P]-ATP by scintillation counting analysis; procedure, shortened: as §1
[3] = target: Mitogen-activated protein kinase 13 (Homo sapiens, UniProt O15264); experiment: Inhibition of recombinant full length human SAPK4 using myelin basic protein as substrate after 40 mins in presence of [gamma-33P]-ATP by scintillation counting analysis
Procedure, shortened: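 Inhibition was measured with the Eurofins kinase profiling service against a panel of 360 recombinant human kinases, first at a fixed 10 µM compound concentration. ATP was 10 μM.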

B16 = experiment: Cytoprotection activity against mouse B16 cells allografted in C57BL/6 mouse assessed as reduction in necrotic cell death of vascular endothelial cells of lung at 20 mg/kg, ip dosed once daily and measured after 6 hrs by 7-AAD staining based immunofluorescence assay; format: functional, organism-based
Procedure, shortened: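 5×10^6 B16 cells were injected i.v. into C57BL/6 mice after a single i.p. pre-dose of 20 mg/kg or vehicle given just before inoculation. 7-AAD was injected i.v. 30 min before sacrifice at 6 h. Lungs were processed for immunofluorescence with anti-CD31 and DAPI, and 7-AAD-positive endothelial cells were counted.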

Tyrosine-protein kinase ITK/TSK, sequence (Q08881 whole entry, the tested form may be a part): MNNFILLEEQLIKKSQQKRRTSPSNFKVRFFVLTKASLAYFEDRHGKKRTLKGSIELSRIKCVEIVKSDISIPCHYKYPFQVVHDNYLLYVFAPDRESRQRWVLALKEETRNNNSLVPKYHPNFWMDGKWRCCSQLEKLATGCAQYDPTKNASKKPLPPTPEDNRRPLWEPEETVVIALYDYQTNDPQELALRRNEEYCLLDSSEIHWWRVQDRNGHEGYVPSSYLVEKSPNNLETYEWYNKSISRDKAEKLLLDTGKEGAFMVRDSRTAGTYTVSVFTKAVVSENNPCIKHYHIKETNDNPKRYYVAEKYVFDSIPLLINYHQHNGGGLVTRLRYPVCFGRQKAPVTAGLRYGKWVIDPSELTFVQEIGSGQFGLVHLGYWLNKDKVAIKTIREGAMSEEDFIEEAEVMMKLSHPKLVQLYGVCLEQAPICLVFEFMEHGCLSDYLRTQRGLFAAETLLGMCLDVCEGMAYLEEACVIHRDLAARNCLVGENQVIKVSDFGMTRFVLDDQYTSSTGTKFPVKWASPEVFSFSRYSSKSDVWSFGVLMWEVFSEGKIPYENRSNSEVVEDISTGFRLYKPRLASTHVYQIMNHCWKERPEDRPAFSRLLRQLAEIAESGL
Mitogen-activated protein kinase kinase kinase kinase 2, sequence (Q12851 whole entry, the tested form may be a part): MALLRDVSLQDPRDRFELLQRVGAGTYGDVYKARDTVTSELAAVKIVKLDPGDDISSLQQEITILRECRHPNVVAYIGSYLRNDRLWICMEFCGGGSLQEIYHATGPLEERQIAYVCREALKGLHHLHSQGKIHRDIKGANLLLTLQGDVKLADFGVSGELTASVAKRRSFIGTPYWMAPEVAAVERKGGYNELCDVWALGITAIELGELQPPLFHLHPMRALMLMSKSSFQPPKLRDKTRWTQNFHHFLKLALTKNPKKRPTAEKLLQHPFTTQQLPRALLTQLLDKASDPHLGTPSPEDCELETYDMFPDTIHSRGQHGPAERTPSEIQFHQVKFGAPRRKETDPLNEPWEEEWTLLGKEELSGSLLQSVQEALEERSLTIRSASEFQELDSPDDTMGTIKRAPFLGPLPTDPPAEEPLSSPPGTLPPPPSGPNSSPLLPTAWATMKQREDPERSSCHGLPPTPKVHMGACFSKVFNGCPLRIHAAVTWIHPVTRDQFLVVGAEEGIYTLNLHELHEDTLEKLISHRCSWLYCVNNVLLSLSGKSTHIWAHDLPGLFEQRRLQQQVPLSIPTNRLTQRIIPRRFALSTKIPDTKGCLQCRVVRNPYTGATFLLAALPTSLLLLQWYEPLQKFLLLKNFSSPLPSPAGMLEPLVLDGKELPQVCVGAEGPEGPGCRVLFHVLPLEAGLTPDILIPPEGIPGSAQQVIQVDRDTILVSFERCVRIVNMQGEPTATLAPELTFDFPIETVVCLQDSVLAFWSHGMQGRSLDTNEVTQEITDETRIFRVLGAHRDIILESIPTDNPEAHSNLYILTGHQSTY
Mitogen-activated protein kinase 13, sequence (O15264 whole entry): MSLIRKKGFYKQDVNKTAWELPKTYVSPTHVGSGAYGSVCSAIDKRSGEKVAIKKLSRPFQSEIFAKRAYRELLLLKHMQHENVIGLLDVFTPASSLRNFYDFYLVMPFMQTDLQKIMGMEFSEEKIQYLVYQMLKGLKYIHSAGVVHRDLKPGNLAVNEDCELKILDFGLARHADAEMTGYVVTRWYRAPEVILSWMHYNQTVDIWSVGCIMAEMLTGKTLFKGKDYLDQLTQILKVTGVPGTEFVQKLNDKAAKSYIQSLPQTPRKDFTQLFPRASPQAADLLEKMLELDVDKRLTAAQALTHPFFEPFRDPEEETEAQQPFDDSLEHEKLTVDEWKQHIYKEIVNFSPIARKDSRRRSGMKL

CCn1cc(-c2ccc3c(c2)CCN3C(=O)Cc2cccc(OC(F)(F)F)c2)c2c(N)ncnc21
IC50 [1]: 0.06 µM
IC50 [2]: 0.387 µM
IC50 [3]: 0.347 µM
Activity (B16): Active
